One data set has as its target Genome polyprotein (West Nile virus, UniProt P06935). The experiment in a line: Inhibition of WNV recombinant NS2B-NS3 protease.
Data set [1] concerns the target Genome polyprotein (West Nile virus) (UniProt P06935). The experiment in a line: Inhibition of WNV recombinant NS2B-NS3 protease at 10 uM. In outline:
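Single-concentration screen at 10 µM inhibitor, scoring inhibition of recombinant WNV protease processing of the chromogenic tetrapeptide substrate Ac-LKKR-pNA.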

Data set [2] relates to West Nile virus. The experiment in a line: Antiviral activity against WNV Kunjin infected african green monkey Vero cells assessed as reduction in plaque size at 12.5 uM measured at 48 hrs postinfection. Format: functional, organism-based. The gist of the method:
(§1)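 Vero cells were seeded at 4 × 10^4 per well and grown to about 90% confluence, then washed with PBS and serum-free medium. Cells were coinfected with WNV Kunjin (moi 0.04) plus compound at 100 nM–200 µM for 2 h at 37 °C. Overlay was M199, 3% FBS, 1.2% carboxymethyl cellulose, 48 h. Plaques were immunostained with anti-NS1 antibody and read as infrared area; ten plaques averaged per well, duplicates, IC50 from dose-response.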

Data set [3] relates to West Nile virus. The data set is described as follows: Antiviral activity against WNV Kunjin infected african green monkey Vero cells assessed as reduction in plaque size measured at 48 hrs postinfection. The format is functional, organism-based. The gist of the method:
as §1

The species named for the next data set is Bos taurus. The data set is described as follows: Inhibition of bovine trypsin at 1 uM.
Data set [4] concerns the target Coagulation factor X (Bos taurus) (UniProt P00743). The experiment in a line: Inhibition of bovine factor 10a at 1 uM.
Data set [5] deals with Plasminogen (Homo sapiens) (UniProt P00747). The data set is described as follows: Inhibition of human plasmin at 1 uM.
The target of data set [6] is Urokinase-type plasminogen activator (Homo sapiens) (UniProt P00749). The experiment in a line: Inhibition of human urokinase at 1 uM.
The subject of the next data set is Vero. The experiment in a line: Cytotoxicity against african green monkey Vero cells upto 400 uM after 72 hrs by MTT assay. The format is cell-based. The note with it: chlorocebus sabaeus. The gist of the method: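 MTT viability in Vero cells seeded at 4 × 10^4 per well and grown to about 90% confluence (~12 h). Fresh medium held compound at 5 nM–400 µM, with control medium ± DMSO. After 72 h, MTT was added for 3.5 h at 37 °C, then HCl/isopropanol for 4 h at RT. Absorbance was read at 550 nm; CC50 estimated; duplicates.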
In general terms: Formazan colour is commonly taken as a measure of viable cells.

Calls of active or inactive are those of the source. No cut-off for these calls is given here. Starred links: 1 amine or outer side, 2 acyl side, 3 side chain; linkers in the order of their positions; H or OH if unused. Non-standard residues stand in square brackets, D forms with d. Residues, ends and D or L forms follow the SMILES beside them. *: point of attachment. Hydrocinnamoyl = O=C(CCc1ccccc1)*; hArg = N=C(N)NCCCC[C@H](N)C(=O)O; Cit = NC(=O)NCCC[C@H](N)C(=O)O; Orn = NCCC[C@H](N)C(=O)O; 2Abz = Nc1ccccc1C(=O)O; Cbz = O=C(OCc1ccccc1)*; PhAc = O=C(Cc1ccccc1)*; CO = O=C([*:1])[*:2]; NHBn = c1ccc(CN*)cc1; Bz = O=C(c1ccccc1)*

Sequence of Genome polyprotein (West Nile virus) (P06935 whole entry): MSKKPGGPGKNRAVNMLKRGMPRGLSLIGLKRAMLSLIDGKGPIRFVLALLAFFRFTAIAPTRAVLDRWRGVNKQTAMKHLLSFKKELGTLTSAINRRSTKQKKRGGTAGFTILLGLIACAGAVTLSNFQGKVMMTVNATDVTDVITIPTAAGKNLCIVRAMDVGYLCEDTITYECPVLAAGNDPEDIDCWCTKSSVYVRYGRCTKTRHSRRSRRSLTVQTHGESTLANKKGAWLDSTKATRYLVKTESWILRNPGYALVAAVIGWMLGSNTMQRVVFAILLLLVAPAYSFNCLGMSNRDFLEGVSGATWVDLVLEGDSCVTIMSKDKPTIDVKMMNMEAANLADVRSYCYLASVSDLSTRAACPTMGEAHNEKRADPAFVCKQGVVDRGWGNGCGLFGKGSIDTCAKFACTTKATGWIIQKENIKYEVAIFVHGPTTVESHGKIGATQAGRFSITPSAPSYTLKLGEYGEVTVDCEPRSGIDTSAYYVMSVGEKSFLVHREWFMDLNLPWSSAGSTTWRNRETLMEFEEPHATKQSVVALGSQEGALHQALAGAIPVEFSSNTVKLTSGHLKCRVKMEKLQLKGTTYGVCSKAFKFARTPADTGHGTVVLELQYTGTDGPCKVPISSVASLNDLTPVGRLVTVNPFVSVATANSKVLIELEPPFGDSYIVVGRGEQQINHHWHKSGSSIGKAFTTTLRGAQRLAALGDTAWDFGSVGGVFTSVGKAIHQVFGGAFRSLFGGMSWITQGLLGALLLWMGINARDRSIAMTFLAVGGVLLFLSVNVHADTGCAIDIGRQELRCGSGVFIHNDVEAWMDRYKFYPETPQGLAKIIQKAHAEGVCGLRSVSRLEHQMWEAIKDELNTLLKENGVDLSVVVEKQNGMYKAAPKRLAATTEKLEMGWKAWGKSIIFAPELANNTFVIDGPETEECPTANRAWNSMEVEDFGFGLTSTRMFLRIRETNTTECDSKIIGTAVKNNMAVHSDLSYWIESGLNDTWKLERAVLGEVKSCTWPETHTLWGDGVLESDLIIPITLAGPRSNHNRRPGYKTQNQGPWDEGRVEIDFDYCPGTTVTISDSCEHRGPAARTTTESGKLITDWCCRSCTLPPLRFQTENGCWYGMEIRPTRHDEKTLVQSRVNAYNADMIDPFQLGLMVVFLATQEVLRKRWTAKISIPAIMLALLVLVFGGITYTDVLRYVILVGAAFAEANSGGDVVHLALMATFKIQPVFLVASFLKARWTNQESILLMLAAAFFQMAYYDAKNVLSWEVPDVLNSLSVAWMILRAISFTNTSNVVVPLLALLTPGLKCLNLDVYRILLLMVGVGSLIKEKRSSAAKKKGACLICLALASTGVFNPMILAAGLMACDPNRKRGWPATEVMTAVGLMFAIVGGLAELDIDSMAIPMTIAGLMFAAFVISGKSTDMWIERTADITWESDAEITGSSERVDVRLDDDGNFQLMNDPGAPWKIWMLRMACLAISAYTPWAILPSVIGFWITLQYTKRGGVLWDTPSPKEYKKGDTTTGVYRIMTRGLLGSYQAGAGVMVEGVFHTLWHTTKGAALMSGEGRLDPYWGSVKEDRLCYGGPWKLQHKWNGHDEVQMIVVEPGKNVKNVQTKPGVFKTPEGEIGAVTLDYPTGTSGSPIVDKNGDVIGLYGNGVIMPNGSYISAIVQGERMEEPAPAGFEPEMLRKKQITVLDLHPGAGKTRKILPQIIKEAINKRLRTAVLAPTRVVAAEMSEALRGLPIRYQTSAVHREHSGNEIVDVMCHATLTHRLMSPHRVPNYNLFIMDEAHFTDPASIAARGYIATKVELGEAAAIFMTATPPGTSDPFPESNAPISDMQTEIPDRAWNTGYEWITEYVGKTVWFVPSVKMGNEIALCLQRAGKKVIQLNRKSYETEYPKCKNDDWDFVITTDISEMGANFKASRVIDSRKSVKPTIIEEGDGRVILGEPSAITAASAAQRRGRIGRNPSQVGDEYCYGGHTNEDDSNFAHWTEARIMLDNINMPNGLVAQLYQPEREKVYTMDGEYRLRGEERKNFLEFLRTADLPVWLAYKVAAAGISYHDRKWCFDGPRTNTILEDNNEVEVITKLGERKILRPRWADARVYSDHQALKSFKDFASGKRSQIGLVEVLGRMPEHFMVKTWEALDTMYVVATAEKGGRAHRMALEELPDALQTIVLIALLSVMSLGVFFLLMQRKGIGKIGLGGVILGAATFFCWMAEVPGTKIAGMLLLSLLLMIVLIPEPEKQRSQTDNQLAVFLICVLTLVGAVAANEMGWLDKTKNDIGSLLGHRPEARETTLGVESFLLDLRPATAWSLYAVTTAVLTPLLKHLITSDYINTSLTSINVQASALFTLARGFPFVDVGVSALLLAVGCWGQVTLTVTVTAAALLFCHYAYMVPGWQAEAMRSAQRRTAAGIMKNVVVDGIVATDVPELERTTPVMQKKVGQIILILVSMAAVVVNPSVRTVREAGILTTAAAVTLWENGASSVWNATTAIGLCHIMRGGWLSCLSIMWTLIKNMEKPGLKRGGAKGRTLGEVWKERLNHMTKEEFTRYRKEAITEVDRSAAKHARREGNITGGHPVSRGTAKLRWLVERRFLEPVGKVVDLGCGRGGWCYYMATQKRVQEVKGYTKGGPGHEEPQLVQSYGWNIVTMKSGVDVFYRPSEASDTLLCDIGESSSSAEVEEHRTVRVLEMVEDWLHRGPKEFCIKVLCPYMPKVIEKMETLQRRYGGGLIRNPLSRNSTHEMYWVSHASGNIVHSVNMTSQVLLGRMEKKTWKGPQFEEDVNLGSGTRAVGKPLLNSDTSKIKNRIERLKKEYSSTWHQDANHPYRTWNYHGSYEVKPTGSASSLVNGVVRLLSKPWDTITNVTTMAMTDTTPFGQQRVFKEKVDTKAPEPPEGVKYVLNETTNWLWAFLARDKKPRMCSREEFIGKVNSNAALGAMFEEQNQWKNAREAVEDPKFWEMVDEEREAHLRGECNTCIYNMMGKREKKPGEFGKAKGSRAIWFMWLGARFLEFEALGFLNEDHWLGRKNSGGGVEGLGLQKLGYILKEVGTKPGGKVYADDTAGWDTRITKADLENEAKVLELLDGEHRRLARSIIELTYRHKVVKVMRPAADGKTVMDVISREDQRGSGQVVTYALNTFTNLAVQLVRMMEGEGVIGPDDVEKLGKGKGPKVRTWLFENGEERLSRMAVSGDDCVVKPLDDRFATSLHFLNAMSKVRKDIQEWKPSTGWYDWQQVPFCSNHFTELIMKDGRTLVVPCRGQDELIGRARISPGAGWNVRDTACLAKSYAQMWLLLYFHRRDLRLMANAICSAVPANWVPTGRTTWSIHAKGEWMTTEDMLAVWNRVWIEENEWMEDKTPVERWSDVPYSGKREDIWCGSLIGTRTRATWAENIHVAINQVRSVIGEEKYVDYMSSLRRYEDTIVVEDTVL
Sequence of Genome polyprotein (P06935 1371-1501 limits assumed): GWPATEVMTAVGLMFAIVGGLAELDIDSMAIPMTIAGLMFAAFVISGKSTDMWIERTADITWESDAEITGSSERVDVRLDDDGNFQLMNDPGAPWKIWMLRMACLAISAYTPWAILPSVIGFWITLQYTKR
Sequence of Genome polyprotein (P06935 1502-2120 limits assumed): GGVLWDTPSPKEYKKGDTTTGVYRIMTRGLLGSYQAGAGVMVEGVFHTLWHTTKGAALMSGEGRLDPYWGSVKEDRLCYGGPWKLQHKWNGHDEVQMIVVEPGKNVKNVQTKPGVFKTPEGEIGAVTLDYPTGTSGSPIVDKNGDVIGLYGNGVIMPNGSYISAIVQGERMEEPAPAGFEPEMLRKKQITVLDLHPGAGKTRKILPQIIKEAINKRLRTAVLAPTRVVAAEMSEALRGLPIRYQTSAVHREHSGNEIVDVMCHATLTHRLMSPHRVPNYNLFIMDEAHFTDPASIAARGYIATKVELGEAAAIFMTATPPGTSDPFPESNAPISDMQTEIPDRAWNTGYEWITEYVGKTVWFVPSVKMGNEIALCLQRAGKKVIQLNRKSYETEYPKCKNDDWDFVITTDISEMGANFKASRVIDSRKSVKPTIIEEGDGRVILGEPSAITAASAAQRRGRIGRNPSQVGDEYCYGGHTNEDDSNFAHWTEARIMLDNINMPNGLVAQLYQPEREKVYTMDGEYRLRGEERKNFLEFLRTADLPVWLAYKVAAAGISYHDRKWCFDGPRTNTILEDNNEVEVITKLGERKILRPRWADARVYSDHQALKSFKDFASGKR
Sequence of Coagulation factor X (Bos taurus) (P00743 41-180 limits assumed): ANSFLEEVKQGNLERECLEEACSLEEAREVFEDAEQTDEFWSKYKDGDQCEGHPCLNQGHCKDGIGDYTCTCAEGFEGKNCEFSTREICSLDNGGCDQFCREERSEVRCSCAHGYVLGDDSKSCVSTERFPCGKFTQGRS
Sequence of Coagulation factor X (Bos taurus) (P00743 234-492 limits assumed): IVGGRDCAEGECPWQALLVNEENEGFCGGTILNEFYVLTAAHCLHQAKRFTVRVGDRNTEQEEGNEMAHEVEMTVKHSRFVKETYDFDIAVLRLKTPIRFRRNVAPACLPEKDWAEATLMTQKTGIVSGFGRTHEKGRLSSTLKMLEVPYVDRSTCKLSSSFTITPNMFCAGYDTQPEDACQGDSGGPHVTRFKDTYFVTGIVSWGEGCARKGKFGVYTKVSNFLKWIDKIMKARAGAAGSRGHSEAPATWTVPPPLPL

Take `COc1cccc(CC(=O)N[C@@H](CCCCN)C(=O)N[C@@H](CCCCN)C(=O)N[C@H](C=O)CCCN=C(N)N)c1`: at Genome polyprotein, the IC50 (usually the midpoint of a concentration-inhibition curve) was found to be 60 nM and the Ki (as a rule, a measure of affinity in units of concentration, obtained from inhibition or displacement) was determined as 11 nM.

On to `N=C(N)NCCC[C@@H](C=O)NC(=O)[C@H](CCCCN)NC(=O)[C@H](CCCCN)NC(=O)/C=C/c1ccccc1`, for which the inhibition – broadly, how much of the control response was suppressed – in [1] is more than 80%. Moreover, on Genome polyprotein, the IC50 was 580 nM and the Ki is 104 nM.

Regarding `COc1ccc2ccc([C@H](C)C(=O)N[C@@H](CCCCN)C(=O)N[C@@H](CCCCN)C(=O)N[C@H](C=O)CCCNC(=N)N)cc2c1`, the inhibition in data set [1] was more than 80%. Besides, at Genome polyprotein, the IC50 was 112 nM and the Ki stood at 20 nM.

With `N=C(N)NCCC[C@@H](C=O)NC(=O)[C@H](CCCCN)NC(=O)[C@H](CCCCN)NC(=O)Cc1ccc(-c2ccccc2)cc1`, the inhibition in [1] is more than 80%. In addition, on Genome polyprotein, the IC50 was determined as 32 nM and the Ki came to 6 nM.

Take `NCCCC[C@H](NC(=O)c1ccc2ccccc2c1)C(=O)N[C@@H](CCCCN)C(=O)N[C@H](C=O)CCCN=C(N)N`: at Genome polyprotein, the IC50 is 231 nM and the Ki was found to be 41 nM.

For the compound `N=C(N)NCCC[C@@H](C=O)NC(=O)[C@H](CCCCN)NC(=O)[C@H](CCCCN)NC(=O)COc1ccccc1`, on Genome polyprotein, the IC50 is 107 nM and the Ki turned out to be 19 nM.

As to `COc1cccc(CC(=O)N[C@@H](CCCCN)C(=O)N[C@@H](CCCCN)C(=O)N[C@H](C=O)CCCNC(=N)N)c1`, the inhibition in data set [1] is more than 80%.

Consider `N=C(N)NCCC[C@@H](C=O)NC(=O)[C@H](CCCCN)NC(=O)[C@H](CCCCN)NC(=O)c1ccc2ccccc2c1`, for which the inhibition in data set [1] was more than 80%.

Regarding `NCCCC[C@H](NC(=O)c1ccccc1)C(=O)N[C@@H](CCCCN)C(=O)N[C@H](C=O)CCCN=C(N)N` (Bz-Lys-Lys-Arg-aldehyde), on Genome polyprotein, the IC50 is 271 nM and the Ki turned out to be 49 nM.

Consider `NCCCC[C@H](NC(=O)OCc1ccccc1)C(=O)N[C@@H](CCCCN)C(=O)N[C@H](C=O)CCCN=C(N)N` (Cbz-Lys-Lys-Arg-aldehyde), for which, on Genome polyprotein, the IC50 amounted to 222 nM and the Ki turned out to be 40 nM.

`N=C(N)NCCC[C@@H](C=O)NC(=O)[C@H](CCCCN)NC(=O)[C@H](CCCCN)NC(=O)c1ccccc1N` (H-[2Abz]KKR-aldehyde): on Genome polyprotein, the IC50 was 891 nM and the Ki is 160 nM.

In the case of `NCCCC[C@H](NC(=O)CCc1ccccc1)C(=O)N[C@@H](CCCCN)C(=O)N[C@H](C=O)CCCN=C(N)N` (Hydrocinnamoyl-Lys-Lys-Arg-aldehyde), on Genome polyprotein, the IC50 was determined as 454 nM and the Ki was 81 nM.

Regarding `NCCCC[C@H](NC(=O)[C@H](CCCN=C(N)N)NC(=O)Cc1ccccc1)C(=O)N[C@H](C=O)CCCN=C(N)N` (PhAc-Arg-Lys-Arg-aldehyde), at Genome polyprotein, the IC50 was 154 nM and the Ki was 28 nM.

Regarding `N=C(N)NCCC[C@@H](C=O)NC(=O)[C@H](CCCNC(=N)N)NC(=O)[C@H](CCCCN)NC(=O)Cc1ccccc1` (PhAc-Lys-Arg-Arg-aldehyde), on Genome polyprotein, the IC50 worked out at 325 nM and the Ki turned out to be 58 nM.

Turning to `N=C(N)NCCC[C@@H](C=O)NC(=O)[C@H](CCCCN)NC(=O)[C@H](CCCCN)NC(=O)Cc1ccccc1` (PhAc-Lys-Lys-Arg-aldehyde), the inhibition in data set [1] was more than 80%; in the data set listed under Bos taurus, 25%; in data set [4], 0%; in [5], 12%; in data set [6], 0%. Besides, the outcome in the data set with West Nile virus [2] was Active. The 50% inhibitory concentration (IC50) in the data set on West Nile virus [3] worked out at 1600 nM.

Take `NCCCC[C@H](NC(=O)Cc1ccccc1)C(=O)N[C@@H](CCCCN)C(=O)N[C@H](C=O)CCCN=C(N)N` (PhAc-Lys-Lys-Arg-aldehyde): at Genome polyprotein, the IC50 turned out to be 51 nM and the Ki was 9 nM. For the same compound, the Activity result in the data set on Vero was “Non-toxic”.

Regarding `NCCCC[C@H](NC(=O)Cc1ccccc1)C(=O)N[C@@H](CCCCN)C(=O)N[C@H](C=O)Cc1c[nH]c2ccccc12` (PhAc-Lys-Lys-Trp-aldehyde), on Genome polyprotein, the IC50 came out at 25700 nM and the Ki came out at 4600 nM.

On to `N=C(N)NCCC[C@@H](C=O)NC(=O)[C@H](CCCNC(N)=O)NC(=O)[C@H](CCCCN)NC(=O)Cc1ccccc1` (PhAc-Lys-[Cit]-Arg-aldehyde), for which, on Genome polyprotein, the IC50 is 11600 nM and the Ki is 2070 nM.

Turning to `N=C(N)NCCC[C@@H](C=O)NC(=O)[C@H](CCCN)NC(=O)[C@H](CCCCN)NC(=O)Cc1ccccc1` (PhAc-Lys-[Orn]-Arg-aldehyde), on Genome polyprotein, the IC50 is 73 nM and the Ki came to 13 nM.

`N=C(N)NCCCC[C@H](NC(=O)[C@H](CCCCN)NC(=O)Cc1ccccc1)C(=O)N[C@H](C=O)CCCNC(=N)N` (PhAc-Lys-[hArg]-Arg-aldehyde): on Genome polyprotein, the IC50 was 297 nM and the Ki amounted to 53 nM.

Consider `N=C(N)NCCC[C@@H](C=O)NC(=O)[C@H](CCCCN)NC(=O)[C@H](CCCNC(N)=O)NC(=O)Cc1ccccc1` (PhAc-[Cit]-Lys-Arg-aldehyde), for which, on Genome polyprotein, the IC50 was determined as 619 nM and the Ki was 111 nM.

Take `N=C(N)NCCC[C@@H](C=O)NC(=O)[C@H](CCCCN)NC(=O)[C@H](CCCN)NC(=O)Cc1ccccc1` (PhAc-[Orn]-Lys-Arg-aldehyde): on Genome polyprotein, the IC50 came to 255 nM and the Ki came out at 46 nM.

As for `N=C(N)NCCCC[C@H](NC(=O)Cc1ccccc1)C(=O)N[C@@H](CCCCN)C(=O)N[C@H](C=O)CCCNC(=N)N` (PhAc-[hArg]-Lys-Arg-aldehyde), on Genome polyprotein, the IC50 is 254 nM and the Ki came to 44 nM.

As for `N=C(N)NCCC[C@@H](C=O)NC(=O)[C@H](CCCCN)NC(=O)[C@H](CCCCN)NC(=O)NCc1ccccc1` ({NHBn-CO}-Lys-Lys-Arg-aldehyde), the inhibition in data set [1] is more than 80%. For the same compound, on Genome polyprotein, the IC50 stood at 146 nM and the Ki is 26 nM.

Values taken from ChEMBL document CHEMBL1140065, “Potent cationic inhibitors of West Nile virus NS2B/NS3 protease with serum stability, cell permeability and antiviral activity” (J Med Chem, 2008).
